From ChEMBL document CHEMBL1909502, “Design and synthesis of 2-(1, 3-dioxoisoindolin-2-yl)-N-(4-oxo-2-substitutedthiazolidin-3-yl) acetamide derivatives as potential anticonvulsant agents” (Eur J Med Chem, 2011)
Calls of active or inactive are those of the source. The rule behind the calls is not given here.

Legend:
Mus musculus [1] = assay: Neurotoxicity in Swiss albino CF1 mouse assessed as minimal motor deficit at 30 to 300 mg/kg, ip after 0.5 hrs by rotarod test; format: toxicity, organism-based; set-up: dose 30-300 mg/kg, route intraperitoneal; settings: in vivo
Outline: (§1)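 Mice (male Swiss albino CF-1, groups of 5) were trained on an accelerating rotarod at 10 rpm with a 3.2 cm rod and had to stay on for two consecutive 90 s trials. Trained animals then received 30, 100 or 300 mg/kg i.p. Deficit was inability to stay on the rod for at least 1 min in each of three trials, checked at 0.5 h and 4 h. The value is the minimal dose giving deficit in 50% or more of the animals.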

Mus musculus [2] = assay: Anticonvulsant activity in Swiss albino CF1 mouse assessed as protection against subcutaneous pentylenetetrazole-induced seizures at 30 to 300 mg/kg, ip after 4 hrs postdose; format: functional, organism-based
Outline: (§2)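 Male Swiss albino CF-1 mice, 20–30 g. Compounds were suspended in 0.5% methyl cellulose and given i.p. at 0.01 mL/g, at 30, 100 and 300 mg/kg. MES and sc PTZ seizure tests followed reported procedures at 0.5 h and 4 h post-dose. The value is the minimal dose protecting 50% or more of the animals.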

[3] = Octanol-phosphate buffer partition coefficient, log P of the compound at 5 mg after 24 hrs by UV spectroscopic analysis; format: physicochemical
Outline: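 Octanol/phosphate buffer partition at room temperature. 5 mg of drug was added to 10 mL octanol plus 10 mL buffer and shaken mechanically for 24 h. The mixture was left to equilibrate for 6 h, and the phases were separated and membrane-filtered. Drug in the aqueous phase was quantified by UV spectroscopy.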

Mus musculus [4] = assay: Neurotoxicity in Swiss albino CF1 mouse assessed as decrease in locomotor activity at 30 mg/kg, ip after 4 hrs postdose; format: toxicity, organism-based; set-up: dose 30 mg/kg, route intraperitoneal; scale not given: the % may be the effect or the level left; settings: in vivo
Outline: (§3)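 Compounds in 30% PEG 200 were given i.p. at 30 mg/kg to male Swiss albino CF-1 mice. Locomotor activity was scored digitally in an actophotometer for 10 min, 24 h before dosing and again 0.5 h and 4 h after. The value is the % decrease against the pre-treatment score, as mean ± SEM, with Student's t test at p < 0.05.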

Mus musculus [5] = assay: Neurotoxicity in Swiss albino CF1 mouse assessed as decrease in locomotor activity at 30 mg/kg, ip after 0.5 hrs postdose; format: toxicity, organism-based; set-up: dose 30 mg/kg, route intraperitoneal; scale not given: the % may be the effect or the level left; settings: in vivo; outline: as §3
Mus musculus [6] = assay: Anticonvulsant activity in ip dosed Swiss albino CF1 mouse assessed as protection against subcutaneous pentylenetetrazole-induced seizures after 0.5 hrs; format: functional; settings: Swiss albino CF1, 0.5 h, read-out: MED; outline: as §2
Mus musculus [7] = assay: Anticonvulsant activity in ip dosed Swiss albino CF1 mouse assessed as protection against maximal electroshock-induced seizures after 4 hrs; format: functional; settings: read-out: MED; outline: as §2
Mus musculus [8] = assay: Anticonvulsant activity in ip dosed Swiss albino CF1 mouse assessed as protection against maximal electroshock-induced seizures after 0.5 hrs; format: functional; settings: read-out: MED; outline: as §2
Mus musculus [9] = assay: Neurotoxicity in Swiss albino CF1 mouse assessed as minimal motor deficit at 30 to 300 mg/kg, ip after 4 hrs by rotarod test; format: toxicity, organism-based; set-up: dose 30-300 mg/kg, route intraperitoneal; settings: in vivo; outline: as §1
Mus musculus [10] = assay: Anticonvulsant activity in Swiss albino CF1 mouse assessed as protection against subcutaneous pentylenetetrazole-induced seizures at 30 to 300 mg/kg, ip after 0.5 hrs postdose; format: functional, organism-based; outline: as §2
Mus musculus [11] = assay: Anticonvulsant activity in Swiss albino CF1 mouse assessed as protection against maximal electroshock-induced seizures at 30 to 300 mg/kg, ip after 0.5 hrs postdose; format: functional, organism-based; outline: as §2
Mus musculus [12] = assay: Neurotoxicity in ip dosed Swiss albino CF1 mouse assessed as minimum dose required to produce minimal motor deficit after 4 hrs by rotarod test; format: toxicity, organism-based; settings: in vivo; outline: as §1
Mus musculus [13] = assay: Anticonvulsant activity in ip dosed Swiss albino CF1 mouse assessed as protection against subcutaneous pentylenetetrazole-induced seizures after 4 hrs; format: functional; settings: Swiss albino CF1, 4 h, read-out: MED; outline: as §2
Mus musculus [14] = assay: Neurotoxicity in ip dosed Swiss albino CF1 mouse assessed as minimum dose required to produce minimal motor deficit after 0.5 hrs by rotarod test; format: toxicity, organism-based; settings: in vivo; outline: as §1
Mus musculus [15] = assay: Anticonvulsant activity in Swiss albino CF1 mouse assessed as protection against maximal electroshock-induced seizures at 30 to 300 mg/kg, ip after 4 hrs postdose; format: functional, organism-based; outline: as §2

| Structure (SMILES) | Activity (Mus musculus [1]) | Activity (Mus musculus [2]) | logP at 24 h [3] | Activity (Mus musculus [4]) [%] | Activity (Mus musculus [5]) [%] | minimal effective dose (Mus musculus [6]) [mg/kg] | minimal effective dose (Mus musculus [7]) [mg/kg] | minimal effective dose (Mus musculus [8]) [mg/kg] | Activity (Mus musculus [9]) | Activity (Mus musculus [10]) | Activity (Mus musculus [11]) | MTC (Mus musculus [12]) [mg/kg] | minimal effective dose (Mus musculus [13]) [mg/kg] | MTC (Mus musculus [14]) [mg/kg] | Activity (Mus musculus [15]) |
| --- | --- | --- | --- | --- | --- | --- | --- | --- | --- | --- | --- | --- | --- | --- | --- |
| O=C(CN1C(=O)c2ccccc2C1=O)NN1C(=O)CSC1/C=C/c1ccccc1 (centres undefined) | Non-toxic | inactive | 3.65 | 66.5 | 5.66 | 300 | 300 | 300 | Non-toxic |  |  |  |  |  |  |
| O=C(CN1C(=O)c2ccccc2C1=O)NN1C(=O)CSC1c1cccs1 (centres undefined) | Non-toxic | inactive | 2.15 | 71.73 | 63.04 |  | 100 |  |  | inactive | inactive | 100 |  |  |  |
| CN(C)c1ccc(C2SCC(=O)N2NC(=O)CN2C(=O)c3ccccc3C2=O)cc1 (centres undefined) | Non-toxic |  | 2.84 | 44.08 | 9.78 | 300 | 300 | 300 | Non-toxic |  |  |  | 300 |  |  |
| CCCC(CCC)C(=O)[O-].[Na+] [VALPROATE SODIUM] | Non-toxic | inactive |  |  |  | 300 |  |  | Non-toxic |  |  |  |  |  |  |
| O=C1NC(=O)C(c2ccccc2)(c2ccccc2)N1 [PHENYTOIN] |  |  |  | 18.57 | 33.9 |  | 30 | 30 |  |  |  | 100 |  | 100 |  |
| O=C(CN1C(=O)c2ccccc2C1=O)NN1C(=O)CSC1c1ccccc1O (centres undefined) |  | inactive | 1.46 | 36.91 | 32.63 |  | 100 | 100 |  | inactive |  | 100 |  | 100 |  |
| COc1ccc(C2SCC(=O)N2NC(=O)CN2C(=O)c3ccccc3C2=O)cc1 (centres undefined) |  | inactive | 1.97 | 14.93 | 3.25 |  | 100 | 100 |  | inactive |  | 300 |  | 300 |  |
| Cc1ccc(C2SCC(=O)N2NC(=O)CN2C(=O)c3ccccc3C2=O)cc1 (centres undefined) | Non-toxic |  | 2.97 | 68.16 | 25.94 | 100 | 30 | 30 | Non-toxic |  |  |  | 300 |  |  |
| O=C(CN1C(=O)c2ccccc2C1=O)NN1C(=O)CSC1c1ccco1 (centres undefined) | Non-toxic | inactive | 1.13 | 11.64 | 5.14 |  |  | 100 | Non-toxic | inactive |  |  |  |  | inactive |
| O=C(CN1C(=O)c2ccccc2C1=O)NN1C(=O)CSC1c1c(F)cccc1Cl (centres undefined) | Non-toxic |  | 3.79 | 30.18 | 12.01 | 300 | 100 | 100 | Non-toxic |  |  |  | 300 |  |  |
| O=C(CN1C(=O)c2ccccc2C1=O)NN1C(=O)CSC1c1ccccc1 (centres undefined) |  |  | 2.23 | 64.26 | 50 | 100 | 100 | 100 |  |  |  | 30 | 300 | 30 |  |
| O=C(CN1C(=O)c2ccccc2C1=O)NN1C(=O)CSC1c1ccc(Cl)cc1 (centres undefined) |  | inactive | 3.21 | 16.13 | 50.83 | 300 | 300 | 300 | Non-toxic |  |  |  |  | 300 |  |
| O=C(CN1C(=O)c2ccccc2C1=O)NN1C(=O)CSC1c1ccc(Cl)cc1Cl (centres undefined) |  |  | 2.54 | 25.55 | 63.73 | 100 | 30 |  | Non-toxic |  | inactive |  | 100 | 300 |  |
| COc1ccc(C2SCC(=O)N2NC(=O)CN2C(=O)c3ccccc3C2=O)cc1OC (centres undefined) | Non-toxic |  | 2.78 | 27.95 | 20.25 | 100 | 300 | 300 | Non-toxic |  |  |  | 300 |  |  |
| O=C(CN1C(=O)c2ccccc2C1=O)NN1C(=O)CSC1c1ccc(O)cc1 (centres undefined) |  | inactive | 2.4 | 43.34 | 68.37 |  | 100 | 30 |  | inactive |  | 300 |  | 300 |  |
| COc1cc(C2SCC(=O)N2NC(=O)CN2C(=O)c3ccccc3C2=O)ccc1O (centres undefined) | Non-toxic |  | 1.31 | 7.31 | 38.13 | 300 | 100 | 30 | Non-toxic |  |  |  | 300 |  |  |
| O=C(CN1C(=O)c2ccccc2C1=O)NN1C(=O)CSC1c1c[nH]c2ccccc12 (centres undefined) | Non-toxic | inactive | 1.59 | 25.84 | 9.95 | 300 | 300 | 300 | Non-toxic |  |  |  |  |  |  |
| O=C(CN1C(=O)c2ccccc2C1=O)NN1C(=O)CSC1c1cccnc1 (centres undefined) | Non-toxic | inactive | 1.25 | 24.01 | 18.03 |  | 300 | 100 | Non-toxic | inactive |  |  |  |  |  |
